Type in all cases: functional, Oryctolagus cuniculus, Platelet
Assay [1] in a line: Antiplatelet aggregation activity in arachidonic acid-induced rabbit platelets assessed as aggregation at 100 ug/ml. The essentials: (§1)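 Platelets preincubated 3 min at 37° with test agent (100 µg/ml) or 0.5% DMSO as control, then challenged with an inducer: ADP 20 µM, PAF 2 ng/ml, arachidonic acid 100 µM, collagen 10 µg/ml. Percent aggregation reported as means ± S.E.M., n = 3–6, compared against the respective control.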

Assay [2] is described as follows: Antiplatelet aggregation activity in collagen-induced rabbit platelets assessed as aggregation at 100 ug/ml. The essentials:
as §1

Assay [3] is described as follows: Antiplatelet aggregation activity in ADP-induced rabbit platelets assessed as aggregation at 100 ug/ml. A digest of the protocol:
as §1

A short description of assay [4]: Antiplatelet aggregation activity in PAF-induced rabbit platelets assessed as aggregation at 100 ug/ml. The essentials:
as §1

Regarding `CC(C)CC(=O)O[C@H]1c2c(ccc3ccc(=O)oc23)OC(C)(C)[C@H]1OC(=O)CC(C)C`, the Activity in assay [1] stood at 49.8%; in assay [2], 39.3%; in assay [3] it was 8.8%; in assay [4], 0%.

`CC(C)=CC(=O)O[C@H]1c2c(ccc3ccc(=O)oc23)OC(C)(C)[C@H]1OC(=O)CC(C)C` (relative stereo): the Activity is recorded as 76.3% in assay [1], 75.7% in assay [2], 64% in assay [3] and 57.4% in assay [4].

On to `CC(C)=CC(=O)O[C@H]1c2c(ccc3ccc(=O)oc23)OC(C)(C)[C@H]1OC(=O)C=C(C)C` (relative stereo), for which the Activity in assay [1] came out at 43.6%; in assay [2], 72.3%; in assay [3] it was 61.7%; in assay [4], 73.2%.
